Laboratory results reported in ChEMBL document CHEMBL1143520, “Bicyclic amidine inhibitors of nitric oxide synthase: discovery of perhydro-iminopyrindine and perhydro-iminoquinoline as potent, orally active inhibitors of inducible nitric oxide synthase” (Bioorg Med Chem Lett, 2005).

What was measured:
[1] = molecular target: Nitric oxide synthase (inducible and endothelial) (Homo sapiens) (UniProt P35228+P29474); test: Selectivity measured as the ratio of eNOS IC50/iNOS IC50; assay type: protein assay
Nitric oxide synthase 3 = molecular target: T1, Nitric oxide synthase 3 (Homo sapiens, UniProt P29474); test: Inhibitory activity against human Endothelial nitric oxide synthase (eNOS)
T1 sequence (P29474 whole entry): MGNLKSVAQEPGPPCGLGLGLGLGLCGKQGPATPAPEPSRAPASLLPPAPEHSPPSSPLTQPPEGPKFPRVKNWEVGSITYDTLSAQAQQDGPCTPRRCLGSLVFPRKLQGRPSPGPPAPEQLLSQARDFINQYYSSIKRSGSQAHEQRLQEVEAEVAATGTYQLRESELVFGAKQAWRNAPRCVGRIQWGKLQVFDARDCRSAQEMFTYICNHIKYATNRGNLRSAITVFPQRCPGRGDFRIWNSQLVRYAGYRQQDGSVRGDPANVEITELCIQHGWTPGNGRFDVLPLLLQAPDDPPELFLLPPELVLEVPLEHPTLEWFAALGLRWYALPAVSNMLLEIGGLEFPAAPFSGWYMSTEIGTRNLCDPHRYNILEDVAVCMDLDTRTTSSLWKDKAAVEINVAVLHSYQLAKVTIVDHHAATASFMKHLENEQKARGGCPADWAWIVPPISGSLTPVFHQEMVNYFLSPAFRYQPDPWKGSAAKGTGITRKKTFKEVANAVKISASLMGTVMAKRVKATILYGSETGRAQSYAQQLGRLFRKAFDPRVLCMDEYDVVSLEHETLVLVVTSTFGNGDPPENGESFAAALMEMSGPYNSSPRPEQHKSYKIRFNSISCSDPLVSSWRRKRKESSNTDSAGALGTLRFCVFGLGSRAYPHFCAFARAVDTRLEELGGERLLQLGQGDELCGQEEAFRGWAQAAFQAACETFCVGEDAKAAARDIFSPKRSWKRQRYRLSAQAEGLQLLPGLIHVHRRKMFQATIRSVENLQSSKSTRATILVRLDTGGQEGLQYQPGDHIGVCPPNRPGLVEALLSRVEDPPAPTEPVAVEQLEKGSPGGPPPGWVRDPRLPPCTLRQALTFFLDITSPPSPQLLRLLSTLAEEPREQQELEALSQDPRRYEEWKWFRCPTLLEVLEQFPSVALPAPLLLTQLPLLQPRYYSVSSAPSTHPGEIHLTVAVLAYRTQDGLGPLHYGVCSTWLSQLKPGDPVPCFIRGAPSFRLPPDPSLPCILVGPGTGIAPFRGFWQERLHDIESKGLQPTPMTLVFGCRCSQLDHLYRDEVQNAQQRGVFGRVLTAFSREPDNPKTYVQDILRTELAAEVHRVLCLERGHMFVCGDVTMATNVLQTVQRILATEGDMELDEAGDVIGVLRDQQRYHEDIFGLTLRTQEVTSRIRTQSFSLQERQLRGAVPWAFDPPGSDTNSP

Nitric oxide synthase 1 = Nitric oxide synthase 1 (Homo sapiens, UniProt P29475); test: Inhibitory activity against human Neuronal nitric oxide synthase (nNOS)
[2] = molecular target: Nitric oxide synthase, inducible (Homo sapiens, UniProt P35228); test: Inhibitory activity against human Inducible nitric oxide synthase (iNOS)
Rattus norvegicus [3] = test: Effective dose causing 50% reduction in plasma nitrite relative to control animals after intravenous administration in LPS treated rats; assay type: functional
How it was run: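 Rat endotoxin model: LPS challenge, then iv dosing 2 h after LPS. Plasma collected 5 h after LPS. Nitrate converted to nitrite with nitrate reductase, then total nitrite/nitrate measured fluorometrically.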

Rattus norvegicus [4] = test: Percentage inhibition of plasma nitrite/nitrate after peroral administration of 10 mg/kg of compound to rats 16 hr prior to LPS treating; assay type: functional; conditions: route oral
How it was run: (§1)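 Rats given 10 mg/kg po at set times before LPS challenge. Plasma nitrate/nitrite measured 5 h after LPS: nitrate reduced to nitrite by nitrate reductase, then fluorometric nitrite read-out. Reported as % inhibition of plasma NOx.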

Rattus norvegicus [5] = test: Percentage inhibition of plasma nitrite/nitrate after peroral administration of 10 mg/kg of compound to rats 4 hr prior to LPS treating; assay type: functional; conditions: route oral; how it was run: as §1
Rattus norvegicus [6] = test: Percentage inhibition of plasma nitrite/nitrate after peroral administration of 10 mg/kg of compound to rats 2 hr prior to LPS treating; assay type: functional; conditions: route oral; how it was run: as §1
Rattus norvegicus [7] = test: Percentage inhibition of plasma nitrite/nitrate after peroral administration of 10 mg/kg of compound to rats 1 hr prior to LPS treating; assay type: functional; conditions: route oral; how it was run: as §1

Nitric oxide synthase, inducible, sequence (P35228 whole entry): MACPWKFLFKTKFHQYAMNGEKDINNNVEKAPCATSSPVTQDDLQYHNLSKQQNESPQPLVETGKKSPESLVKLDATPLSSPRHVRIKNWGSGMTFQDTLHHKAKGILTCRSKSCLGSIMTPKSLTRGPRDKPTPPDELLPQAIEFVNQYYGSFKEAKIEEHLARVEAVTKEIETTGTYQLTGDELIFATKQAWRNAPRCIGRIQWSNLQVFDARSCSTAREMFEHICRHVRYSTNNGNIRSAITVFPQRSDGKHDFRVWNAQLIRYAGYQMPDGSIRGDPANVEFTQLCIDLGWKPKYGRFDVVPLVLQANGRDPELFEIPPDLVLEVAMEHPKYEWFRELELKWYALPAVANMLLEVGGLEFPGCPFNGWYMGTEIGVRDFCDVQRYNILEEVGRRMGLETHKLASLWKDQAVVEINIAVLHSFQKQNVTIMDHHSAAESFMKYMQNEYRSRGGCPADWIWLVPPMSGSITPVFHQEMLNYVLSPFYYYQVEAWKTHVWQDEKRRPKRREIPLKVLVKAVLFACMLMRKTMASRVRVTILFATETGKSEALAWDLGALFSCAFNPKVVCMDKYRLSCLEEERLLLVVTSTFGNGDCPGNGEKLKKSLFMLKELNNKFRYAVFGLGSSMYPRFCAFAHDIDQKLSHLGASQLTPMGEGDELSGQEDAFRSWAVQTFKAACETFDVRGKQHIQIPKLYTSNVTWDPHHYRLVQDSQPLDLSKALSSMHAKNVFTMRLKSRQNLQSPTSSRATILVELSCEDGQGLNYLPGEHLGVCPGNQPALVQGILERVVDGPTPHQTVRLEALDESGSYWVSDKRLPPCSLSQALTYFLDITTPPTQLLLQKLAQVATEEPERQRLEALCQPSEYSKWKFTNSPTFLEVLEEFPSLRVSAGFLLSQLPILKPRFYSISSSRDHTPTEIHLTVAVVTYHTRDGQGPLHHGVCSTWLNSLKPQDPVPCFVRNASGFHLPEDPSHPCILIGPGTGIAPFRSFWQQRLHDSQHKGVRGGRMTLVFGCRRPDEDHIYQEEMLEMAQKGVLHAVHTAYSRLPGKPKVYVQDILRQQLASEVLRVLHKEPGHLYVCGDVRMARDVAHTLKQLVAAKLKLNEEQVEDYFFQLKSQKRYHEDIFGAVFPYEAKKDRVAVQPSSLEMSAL
Nitric oxide synthase 1, sequence (P29475 whole entry): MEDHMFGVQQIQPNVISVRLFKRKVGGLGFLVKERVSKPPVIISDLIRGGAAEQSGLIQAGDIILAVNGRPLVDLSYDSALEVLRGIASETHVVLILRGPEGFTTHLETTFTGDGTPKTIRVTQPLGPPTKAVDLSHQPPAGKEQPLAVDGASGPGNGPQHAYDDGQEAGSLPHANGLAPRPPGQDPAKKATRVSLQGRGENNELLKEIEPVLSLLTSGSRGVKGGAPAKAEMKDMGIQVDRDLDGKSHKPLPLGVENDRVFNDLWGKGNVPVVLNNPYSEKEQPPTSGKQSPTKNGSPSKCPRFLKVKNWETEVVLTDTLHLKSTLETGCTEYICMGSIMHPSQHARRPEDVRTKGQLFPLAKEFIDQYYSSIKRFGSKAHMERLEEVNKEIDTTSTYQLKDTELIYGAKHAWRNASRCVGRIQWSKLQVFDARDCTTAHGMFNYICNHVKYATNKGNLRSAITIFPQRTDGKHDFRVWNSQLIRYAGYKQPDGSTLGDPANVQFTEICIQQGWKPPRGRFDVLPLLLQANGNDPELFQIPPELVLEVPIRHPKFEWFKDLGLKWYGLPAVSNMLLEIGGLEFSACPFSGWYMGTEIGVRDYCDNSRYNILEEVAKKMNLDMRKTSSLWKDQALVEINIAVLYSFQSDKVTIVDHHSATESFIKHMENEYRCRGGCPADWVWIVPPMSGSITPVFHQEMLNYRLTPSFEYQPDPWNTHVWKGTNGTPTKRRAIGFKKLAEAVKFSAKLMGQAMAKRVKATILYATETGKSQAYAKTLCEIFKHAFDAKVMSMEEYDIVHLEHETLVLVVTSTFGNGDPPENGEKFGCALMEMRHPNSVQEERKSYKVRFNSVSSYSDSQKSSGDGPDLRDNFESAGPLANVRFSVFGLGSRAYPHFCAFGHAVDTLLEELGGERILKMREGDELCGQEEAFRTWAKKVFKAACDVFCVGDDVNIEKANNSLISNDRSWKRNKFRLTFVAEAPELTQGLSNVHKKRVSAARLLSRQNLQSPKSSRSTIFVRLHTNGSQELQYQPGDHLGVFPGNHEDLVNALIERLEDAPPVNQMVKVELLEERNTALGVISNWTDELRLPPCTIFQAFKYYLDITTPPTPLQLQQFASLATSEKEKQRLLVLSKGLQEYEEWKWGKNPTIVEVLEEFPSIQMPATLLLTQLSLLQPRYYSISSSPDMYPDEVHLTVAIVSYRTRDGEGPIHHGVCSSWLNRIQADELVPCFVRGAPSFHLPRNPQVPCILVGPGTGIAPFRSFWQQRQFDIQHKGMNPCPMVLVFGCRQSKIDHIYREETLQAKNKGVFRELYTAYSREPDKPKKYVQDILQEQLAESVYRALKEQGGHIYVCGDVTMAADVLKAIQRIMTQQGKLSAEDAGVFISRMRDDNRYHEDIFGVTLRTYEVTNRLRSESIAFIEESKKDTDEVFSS

| SMILES | Selectivity [1] | IC50 (Nitric oxide synthase 3) [nM] | IC50 (Nitric oxide synthase 1) [nM] | IC50 [2] [nM] | ED50 (Rattus norvegicus [3]) [mg/kg] | inhibition in vivo at 10 mg/kg (Rattus norvegicus [4]) [%] | inhibition in vivo at 10 mg/kg (Rattus norvegicus [5]) [%] | inhibition in vivo at 10 mg/kg (Rattus norvegicus [6]) [%] | inhibition in vivo at 10 mg/kg (Rattus norvegicus [7]) [%] |
| --- | --- | --- | --- | --- | --- | --- | --- | --- | --- |
| NC1=Nc2ccccc2CC1 | 6.1 | 85000 | 4900 | 14000 |  |  |  |  |  |
| N=C1CCCCN1 |  | 630 |  | 300 |  |  |  |  |  |
| CC1CCN=C(N)C1 (configuration not stated) |  |  |  | 37 | 0.5 |  |  |  |  |
| C[C@H]1CC(N)=N[C@H]2CCC[C@H]21 | 6.5 | 870 | 36 | 133 |  |  |  |  |  |
| C[C@@H]1CC(N)=N[C@H]2CCCC[C@@H]12 | 52 | 2000 | 190 | 38 |  |  |  |  |  |
| C[C@@H]1CC(N)=N[C@@H]2CCC[C@H]12 (stereo in doubt; 10a) [listing 1 of 2 here] | 40 |  |  |  |  |  |  |  |  |
| C[C@@H]1CC(N)=N[C@@H]2CCCCC[C@H]12 | 5.2 | 4500 | 1300 | 860 |  |  |  |  |  |
| C[C@@H]1CC(N)=N[C@@H]2CCC[C@H]12 (stereo in doubt; 10) [listing 1 of 2 here] | 31 |  |  |  |  |  |  |  |  |
| NC1=N[C@H]2CCCC[C@@H]2CC1 |  | 5500 | 530 | 528 |  |  |  |  |  |
| C[C@@H]1CC(N)=N[C@@H]2CCC[C@H]12 (stereo in doubt; 10a) [listing 2 of 2 here] |  | 360 | 21 | 9 | 0.25 | 39 | 52 | 80 | 95 |
| C[C@@H]1CC(N)=N[C@@H]2CCCC[C@H]12 | 37 | 830 | 53 | 22 | 0.19 | 42 | 74 | 69 | 57 |
| C[C@H]1CC(N)=N[C@H]2CCCC[C@H]21 |  | > 5000 | 610 | > 5000 |  |  |  |  |  |
| NC1=N[C@H]2CCCC[C@H]2CC1 | 67 | 12500 | 246 | 186 |  |  |  |  |  |
| C[C@@H]1CC(N)=N[C@@H]2CCC[C@H]12 (stereo in doubt; 10) [listing 2 of 2 here] |  | 470 | 31 | 15 |  |  |  |  |  |
